Screens from PubChem.
This is a sample that favours compounds with a hit; in the whole collection about 3% have one here.
Measles CPE: protection of cells from measles virus; Measles virus-infected cells, CPE protection, absorbance; protection (pct of control), % at 4 µM; hit rate 1.5% among 140,000; in the data active = protection mostly above about 24%, no sharp cut-off; inactive = mostly below about 26%
sdo1 growth: restores growth of sdo1-depleted yeast; z-score at 10 µM; S. cerevisiae sdo1-depleted JHY4D growth rescue, OD600 30 h; hits give high values; pdr5 snq2 efflux-pump mutant strain; AID 817; hit rate 0.21% among 140,000;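 active = z-score above 3 at both the 24 hr and the 30 hr optical density reads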;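 note: z-score against mean and SD of all compound wells on the same plate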
sEH inh: soluble epoxide hydrolase (human) inhibition | recombinant human sEH enzymatic activity assay | inhibition, % at 2 µM | hit rate 0.34% among 91,000; in the data active = inhibition above about 80%
Target sequence (P34913 whole entry, looked up): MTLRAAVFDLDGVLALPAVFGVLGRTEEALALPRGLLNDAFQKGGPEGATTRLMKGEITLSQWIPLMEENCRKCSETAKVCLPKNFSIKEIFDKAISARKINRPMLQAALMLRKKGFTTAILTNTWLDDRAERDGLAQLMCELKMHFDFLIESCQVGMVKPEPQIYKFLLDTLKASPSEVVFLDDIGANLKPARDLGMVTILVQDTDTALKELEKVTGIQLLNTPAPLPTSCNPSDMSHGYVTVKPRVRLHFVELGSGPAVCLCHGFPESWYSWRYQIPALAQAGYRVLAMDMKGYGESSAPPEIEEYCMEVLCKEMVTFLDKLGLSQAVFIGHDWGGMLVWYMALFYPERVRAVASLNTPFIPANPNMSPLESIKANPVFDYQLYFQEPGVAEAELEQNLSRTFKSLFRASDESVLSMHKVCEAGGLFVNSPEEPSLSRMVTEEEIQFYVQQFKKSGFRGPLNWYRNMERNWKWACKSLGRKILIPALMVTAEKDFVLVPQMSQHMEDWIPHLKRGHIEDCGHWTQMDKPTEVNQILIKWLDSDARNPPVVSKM
sEH activator: increases human soluble epoxide hydrolase activity; P34913; purified human sEH enzymatic activity, activator screen; activation, % at 2 µM; hit rate 0.04% among 91,000; in the data active = activation above about 37%
BB579 growth dn: reduces growth of yeast BB579 in restrictive medium. S. cerevisiae BB579 growth, OD615, 48 h. inhibition, % at 10 µM. hit rate 0.51% among 140,000. AID 804;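 active = inhibition above a set limit, 3 SD over the mean compound inhibition, cut at about 44% in these data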
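Test system: DeaD yeast strain BB579 / Buffer or medium: restrictive glucose-based CSMM-D medium / Doses: single 10 µM dose / Schedule: 4 h cell preincubation, 48 h compound exposure, 30 °C humidified / Technique: culture absorbance at 615 nm / Controls: amphotericin B positive control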
Yeast life ext: yeast lifespan extension; hit rate 0.68% among 130,000; S. cerevisiae growth with nicotinamide, OD615; deaD strain in restrictive glucose medium; inhibition of the nicotinamide effect, % at 10 µM;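 active = inhibition above a set limit, placed 3 SD over the median of all compounds, cut at about 26% in these data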;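 note: 0% = nicotinamide-treated wells and 100% = cells grown without nicotinamide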
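Assay system: engineered S. cerevisiae DeaD replicative-lifespan strain, galactose-grown log-phase cells; medium: restrictive CSMM-D dextrose medium; also added: nicotinamide, 1.5 mM, co-present with compound; schedule: 48 h compound exposure at 30 °C, humidified; detection: absorbance at 615 nm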
* hit, by the source's call; . = not tested or not shown.

SMILES | Measles CPE | sdo1 growth | sEH inh | sEH activator | BB579 growth dn | Yeast life ext
Cc1ccc(-c2[nH]nc(N)c2N=Nc2ccccc2C)cc1 | 5.2 | -1.94 | 9.3 | -7.0 | 51.6* | -38.0
Cc1ccc(C)c(C(=O)c2c(C)nc3sccn23)c1 | 1.8 | 0.62 | -13.5 | 14.1 | -3.7 | -10.1
Cn1ccnc1SCC(=O)Nc1cc(C(F)(F)F)ccc1N1CCOCC1 | 3.4 | 0.01 | -1.1 | 3.0 | 18.2 | -6.0
COc1ccc(C(C(=O)NC2CCCC2)N(Cc2ccc(C)cc2)C(=O)c2ccn[nH]2)cc1OC (stereo not drawn) | 3.3 | 2.07 | 9.2 | -7.1 | 6.3 | -16.9
O=C(CC1SC(=O)N(c2ccccc2)C1=O)Nc1ccccc1 (stereo not drawn) | 6.2 | 1.03 | 1.8 | 1.3 | 3.5 | 16.0
NC(=O)COC(=O)CC(NC(N)=O)c1ccc(Cl)cc1 (stereo not drawn) | 36.9* | 1.06 | . | . | -36.7 | 0.7
OCCN(/C=N/c1nc(-c2ccc(Br)cc2)cs1)CCO | 32.2* | 1.32 | 14.1 | -12.5 | 0.8 | -12.1
O=C(COc1cccc(Cl)c1)NNC(=S)Nc1ccccc1 | 7.7 | -0.28 | . | . | -11.4 | 1.4
COc1ccc(C(=O)Nc2ccc(OCc3ccccc3)cc2)cc1[N+](=O)[O-] | 4.7 | -0.43 | 10.4 | -10.5 | 8.9 | 60.3*
CC1(C)CC(=O)C=C(NC2=CC3OC(c4ccccc4)OCC3OC2=O)C1 (stereo not drawn) | 4.8 | -0.73 | . | . | -21.8 | 5.6
CC(=O)NCCOc1ccc2oc3ccccc3c2c1 | 47.1* | 0.41 | 0.2 | 0.0 | 2.6 | -28.5
c1ccc(-c2ncnc3cc4n(c23)CCC4)cc1 | 1.5 | 0.23 | 2.1 | -1.6 | -15.2 | .
Cc1ccc(S(=O)(=O)N/N=C/c2c(C)nn(-c3ccccc3)c2C)cc1 | 22.4 | -1.4 | 7.5 | -6.4 | -43.8 | -13.1
Nc1ccc(-c2cnc(-c3ccc(N)cc3)nc2)cc1 | 68.7* | 0.35 | -8.4 | 8.7 | -50.5 | -25.6
COc1ccc(-c2nnn(CC(=O)c3ccc4c(c3)OCCO4)n2)cc1OC | 27.0* | 0.93 | -1.3 | 5.2 | -10.6 | .
CN(C)Cc1ccccc1Sc1ccc(Br)cc1 | 4.4 | 0.87 | . | . | -19.7 | 6.7
CC(=O)Nc1cc(ON=C(C)C)cc([N+](=O)[O-])c1 | 46.6* | 0.76 | . | . | -0.1 | -7.3
OCCNC(=S)NCCc1ccccc1 | 14.6 | 0.98 | . | . | -20.5 | 3.0
COC(=O)c1c(-c2ccccc2)csc1NC(=O)CSc1ncnc2sc(C)c(C)c12 | 2.4 | 0.59 | -6.9 | 6.1 | -62.8 | -0.6
COc1ccnc(Oc2ccc(F)cc2)c1C(=O)N/C=N/OCc1ccc(Cl)cc1Cl | 29.3* | -0.2 | -4.5 | 6.4 | -2.9 | -14.2
O=c1c2cnn(-c3ccccc3)c2nc(-c2ccco2)n1-c1ccccc1 | 34.7* | -1.73 | -2.3 | 0.5 | -106.8 | -13.9
C#CC[N+](C)(C)CCCCCCCCCCCC | 5.4 | -1.82 | . | . | 24.9 | -6.6
Cc1ccc(C(=O)NNC(=S)NC(=O)c2ccc(Cl)cc2Cl)cc1 | 4.7 | 0.56 | 3.5 | -1.6 | -17.8 | 31.3*
c1ccc(SCCc2ccncc2)cc1 | 0.9 | 0.29 | -5.1 | 8.1 | -39.6 | 10.8
CN1C(=O)C(C(=O)Nc2ccccc2F)c2ccccc21 (stereo not drawn) | 5.5 | -0.03 | . | . | -13.8 | 44.5*
SMILES | Measles CPE | sdo1 growth | sEH inh | sEH activator | BB579 growth dn | Yeast life ext
COc1ccc2c(c1OC)C(=O)OC2Nn1cncn1 (stereo not drawn) | 32.0 | 0.12 | -16.3 | 14.7 | -56.5 | 50.7*
O=C(Cc1cccs1)Nc1nc(-c2ccc(F)cc2F)cs1 | 15.8 | -2.16 | 1.5 | 1.6 | 28.0 | -21.9
CCOC(=O)C1CN(S(=O)(=O)c2cccc(C(F)(F)F)c2)c2cc(CC(=O)OC)ccc2O1 (stereo not drawn) | 21.5 | -0.27 | 4.4 | -3.8 | -34.4 | -5.0
N#CCC(=O)NCCCc1ccccc1 | 7.6 | 0.74 | . | . | -30.3 | 1.8
COc1cccc(/C=C2\C(=O)N(c3cccc(C)c3)C(=O)c3ccccc32)c1 | 20.8 | -1.07 | . | . | -9.9 | 48.5*
NNC(=O)c1cccc(COc2ccc(Br)cc2)c1 | 19.6 | -1.54 | . | . | 78.5* | -7.9
Cc1ccc(NC(=O)c2ccc(CSc3nnc(C)s3)cc2)c(C)c1 | 5.4 | -0.01 | -0.7 | -0.5 | -48.4 | -1.3
CCCCOC(=O)n1c(=S)oc2cc(Cl)ccc21 | 6.0 | -0.81 | 11.1 | -7.8 | 97.7* | -22.5
CC(C)c1ccc(NC(=O)Cn2cccc2C2=NC(c3ccccc3)CO2)cc1 (stereo not drawn) | 4.6 | -0.64 | . | . | -20.5 | -4.1
CC(/C=C1\SC(=O)N(CCCC(=O)O)C1=O)=C\c1ccccc1 | 26.9 | 0.09 | . | . | -17.6 | 29.2*
CCCc1nn(C)c(C(=O)Nc2cccc(CC)c2)c1Cl | 16.9 | -0.3 | . | . | -31.2 | -2.6
CC(C)(O)C#Cc1ccccc1C(=O)NC(CC(N)=O)C(=O)O (stereo not drawn) | 65.0* | -0.03 | 11.2 | -10.1 | -24.2 | -5.9
Cc1cccc(C)c1NC(=O)CCN1C(=O)C2C3CCC(C3)C2C1=O (stereo not drawn) | 21.0* | 1.42 | 16.5 | -13.0 | 7.9 | -11.5
COCCSc1ccccc1C(=O)N1CCOCC1 | 9.9 | 1.12 | -9.3 | 11.4 | -18.1 | 3.9
CCC(C(=O)c1ccccc1)N(C(=O)c1ccccc1Cl)N1C(=O)C2C3C=CC(C3)C2C1=O (stereo not drawn) | 4.2 | -0.36 | -3.6 | 4.4 | -7.8 | -10.0
Cn1c(=O)nc2n(Cc3ccccc3)c3cccc(Cl)c3cc-2c1=O | 3.4 | 0.05 | . | . | -11.2 | -2.5
Cn1c(C(=O)NCc2cccs2)cc2oc3ccccc3c21 | 47.6* | -0.64 | . | . | -13.2 | -27.0
CC(C)NC(=S)NC(=O)c1ccc(Cl)cc1Cl | 4.9 | -0.29 | . | . | 25.7 | -2.0
CCCN(CCC)C(=O)CC(c1ccccc1)c1cc(C)ccc1O (stereo not drawn) | 9.3 | -1.5 | -5.0 | 5.6 | -34.8 | -15.6
O=C(CN1CCN(C(=O)c2ccco2)CC1)Nc1cc(Cl)ccc1Cl | 69.1* | -0.39 | 11.1 | -11.1 | -17.4 | -18.8
O=C(CN1CCCCC1)Nc1ccc(NC(=O)c2ccc(Cl)cc2)cc1Cl | 24.7 | -0.77 | 14.4 | -12.5 | -46.8 | -4.4
Cc1ccc(-c2nc3cc(N)ccc3o2)cc1 | 6.9 | -0.31 | 5.0 | -5.7 | -23.2 | -21.1
O=C(O)C1C2CCC(O2)C1C(=O)Nc1ccc(O)cc1 (stereo not drawn) | 20.8 | 1.17 | . | . | -39.8 | 2.8
NC(=O)C1C(c2ccccc2)=C1c1ccccc1 | 56.8* | 0.04 | -0.5 | 1.9 | -1.0 | -2.6
Cc1ccc(S(=O)(=O)/N=S(\C)CC2CC2(Cl)Cl)cc1 (stereo not drawn) | 1.8 | 0.22 | -5.8 | 6.8 | -19.0 | -3.2
COc1ccc(Br)cc1CN(C)CC(=O)Nc1c(Cl)cccc1Cl | 25.3 | -1.31 | . | . | -60.9 | 2.9
Cc1cc(C(=O)NP(=O)(N2CCOCC2)N2CCOCC2)c(C)n1-c1ccc(Br)cc1 | 45.9* | 2.32 | . | . | -17.7 | -4.6
CCN(CCNC(=O)C1CCN(Cc2nc(-c3ccc(Cl)cc3)oc2C)CC1)c1ccccc1 | . | -1.46 | 83.7* | -83.4 | -84.9 | -12.8
